As a reminder, the MIC is the least concentration at which growth counts as inhibited. For orientation: IC50 means the concentration that inhibits the measured activity by half. As usually defined, the fraction remaining is the share of the starting amount still present when the sample was taken.

For data set [1], the system named is Pseudomonas aeruginosa. The data set is described as follows: Antibacterial activity against clinical isolate Pseudomonas aeruginosa SR27156 assessed as growth inhibition after 20 hrs by microdilution method. Type of data set: functional. The settings on record: SR27156, 20 h. In short, it runs like this:
(§1)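 Broth microdilution per CLSI in cation-adjusted Mueller-Hinton broth, using serial 2-fold compound dilutions. Each strain was inoculated at 5 × 10⁴ CFU per well in 0.1 mL. Plates were incubated at 35 °C for 20 h, and the MIC was then scored.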
For orientation: Dilution methods test growth across graded concentrations, often in twofold steps.

For data set [2], the system named is Pseudomonas aeruginosa. The data set is described as follows: Antibacterial activity against Pseudomonas aeruginosa PAO1 assessed as growth inhibition after 20 hrs by microdilution method. In kind it is functional. The settings on record: PAO1, 20 h. In short, it runs like this: as §1
The subject of data set [3] is Pseudomonas aeruginosa. The data set is described as follows: Antibacterial activity against Pseudomonas aeruginosa ATCC 27853 assessed as growth inhibition after 20 hrs by microdilution method. The settings on record: ATCC 27853, 20 h. Type of data set: functional. In short, it runs like this:
as §1

The test system of data set [4] is Pseudomonas aeruginosa. The data set is described as follows: Antibacterial activity against Pseudomonas aeruginosa ATCC 25619 assessed as growth inhibition after 20 hrs by microdilution method. Type of data set: functional. The settings on record: ATCC 25619, 20 h. In short, it runs like this: as §1
Data set [5] can be described thus: Inhibition of Staphylococcus aureus MraY by fluorescence assay. In short, it runs like this:
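Purified S. aureus MraY was given UDP-MurNAc-dansylpentapeptide as substrate. Formation of dansylated lipid I was followed by fluorescence enhancement (excitation 355 nm, emission 535 nm).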

Data set [6] concerns Pseudomonas aeruginosa. The data set is described as follows: Antibacterial activity against Pseudomonas aeruginosa YY165 deltamexB mutant assessed as growth inhibition after 20 hrs by microdilution method. Type of data set: functional. Particulars: YY165, 20 h. In short, it runs like this: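 Broth microdilution per CLSI in cation-adjusted Mueller–Hinton broth; serial 2-fold compound dilutions inoculated with 5 × 10⁴ CFU per well (0.1 mL), incubated 35 °C for 20 h, then MIC scored. Strain YY165 is a MexB deletion mutant lacking the inner-membrane transporter of the MexAB-OprM efflux system.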

Data set [7] is described as follows: Metabolic stability in rat liver microsomes assessed as compound remaining at 2 uM after 30 mins incubation by LC-MS/MS analysis. Background: Liver microsomes are vesicles of endoplasmic reticulum, rich in cytochrome P450 enzymes.
Data set [8] can be described thus: Metabolic stability in human liver microsomes assessed as compound remaining at 2 uM after 30 mins incubation by LC-MS/MS analysis.
For data set [9], the system named is HepG2. The data set is described as follows: Cytotoxicity against human HepG2 cells. Type of data set: functional, cell-based.

Molecules are shown by their SMILES. In brackets after ≈: the same amount, converted by molar mass.

Regarding `CCCCCCCCCCCCCCC[C@H](NC(=O)c1ccncc1)C(=O)NCCCN[C@H](C(=O)O)[C@H](O[C@@H]1O[C@H](CN)[C@@H](O)[C@H]1O)[C@H]1O[C@@H](n2ccc(=O)[nH]c2=O)[C@H](O)[C@@H]1O`, the MIC in data set [1] is greater than 64 µg/mL; in data set [2], greater than 64 µg/mL; in [3] it was greater than 64 µg/mL; in data set [4], 64 µg/mL (≈ 72.9 µM); in [6], greater than 64 µg/mL. The molecule further showed an IC50 in data set [5] of 8.1 nM.

With `CCCCCCCCCCCCCCC[C@H](NC(=O)c1ccnnc1)C(=O)NCCCN[C@H](C(=O)O)[C@H](O[C@@H]1O[C@H](CN)[C@@H](O)[C@H]1O)[C@H]1O[C@@H](n2ccc(=O)[nH]c2=O)[C@H](O)[C@@H]1O`, the MIC was greater than 64 µg/mL in [1]; greater than 64 µg/mL in data set [2]; greater than 64 µg/mL in data set [3]; 64 µg/mL (≈ 72.8 µM) in [4]; 64 µg/mL (≈ 72.8 µM) in data set [6]. For the same molecule, it took 13.5 nM to reach half-maximal inhibition in data set [5] (IC50).

As for `CCCCCCCCCCCCCCC[C@H](NC(=O)c1cnccn1)C(=O)NCCCN[C@H](C(=O)O)[C@H](O[C@@H]1O[C@H](CN)[C@@H](O)[C@H]1O)[C@H]1O[C@@H](n2ccc(=O)[nH]c2=O)[C@H](O)[C@@H]1O`, the MIC in data set [1] was greater than 64 µg/mL; in data set [2] it was greater than 64 µg/mL; in data set [3], greater than 64 µg/mL; in [4], 64 µg/mL (≈ 72.8 µM); in [6], greater than 64 µg/mL. Besides, half-maximal inhibition in data set [5] (IC50) required 33.1 nM.

As for `CCCCCCCCCCCCCCC[C@H](NC(=O)c1ccc2ccccc2n1)C(=O)NCCCN[C@H](C(=O)O)[C@H](O[C@@H]1O[C@H](CN)[C@@H](O)[C@H]1O)[C@H]1O[C@@H](n2ccc(=O)[nH]c2=O)[C@H](O)[C@@H]1O`, the MIC in [1], in data set [2], in data set [3], in [4] and in data set [6] was greater than 64 µg/mL in each case. In data set [5], this molecule came in with an IC50 of 105 nM.

Regarding `N=C(N)NCCCCCC(=O)NCCCCCC(=O)NCCCN[C@H](C(=O)O)[C@H](O[C@@H]1O[C@H](CN)[C@@H](O)[C@H]1O)[C@H]1O[C@@H](n2ccc(=O)[nH]c2=O)[C@H](O)[C@@H]1O`, the MIC in data set [1], in [2], in data set [3], in data set [4] and in data set [6] was greater than 64 µg/mL each time. The IC50 in [5] was found to be 1490 nM.

With `CCCCCCCCC(=O)NCCCCCC(=O)NCCCN[C@H](C(=O)O)[C@H](O[C@@H]1O[C@H](CN)[C@@H](O)[C@H]1O)[C@H]1O[C@@H](n2ccc(=O)[nH]c2=O)[C@H](O)[C@@H]1O`, the MIC in [1], in [2], in data set [3], in [4] and in data set [6] was greater than 64 µg/mL in each case. 97.3 nM corresponded to half-maximal inhibition in [5] (IC50).

Consider `CC(C)CCCC(=O)N[C@@H](CCCNC(=N)N)C(=O)NCCCN[C@H](C(=O)O)[C@H](O[C@@H]1O[C@H](CN)[C@@H](O)[C@H]1O)[C@H]1O[C@@H](n2ccc(=O)[nH]c2=O)[C@H](O)[C@@H]1O`, for which the MIC in [1], in [2], in data set [3], in data set [4] and in [6] was greater than 64 µg/mL in each case. Further, the IC50 in data set [5] was 225 nM.

For the molecule `CCCCCCCCCCC(=O)N[C@@H](CCCNC(=N)N)C(=O)NCCCN[C@H](C(=O)O)[C@H](O[C@@H]1O[C@H](CN)[C@@H](O)[C@H]1O)[C@H]1O[C@@H](n2ccc(=O)[nH]c2=O)[C@H](O)[C@@H]1O`, the MIC in [1] was greater than 64 µg/mL; in [2], greater than 64 µg/mL; in [3] it was greater than 64 µg/mL; in [4], 32 µg/mL (≈ 38.6 µM); in data set [6] it was greater than 64 µg/mL. The same molecule returned an IC50 in data set [5] of 9.8 nM.

As for `CCCCCCCCCCCCCC(=O)N[C@@H](CCCNC(=N)N)C(=O)NCCCN[C@H](C(=O)O)[C@H](O[C@@H]1O[C@H](CN)[C@@H](O)[C@H]1O)[C@H]1O[C@@H](n2ccc(=O)[nH]c2=O)[C@H](O)[C@@H]1O`, the MIC in data set [1] was found to be 16 µg/mL (≈ 18.3 µM); in [2], 32 µg/mL (≈ 36.7 µM); in [3], 32 µg/mL (≈ 36.7 µM); in data set [4], 16 µg/mL (≈ 18.3 µM); in [6], 16 µg/mL (≈ 18.3 µM). Moreover, in data set [5], the IC50 came to 2.1 nM.

Turning to `CCCCCCCCCCCCCCCCC(=O)N[C@@H](CCCNC(=N)N)C(=O)NCCCN[C@H](C(=O)O)[C@H](O[C@@H]1O[C@H](CN)[C@@H](O)[C@H]1O)[C@H]1O[C@@H](n2ccc(=O)[nH]c2=O)[C@H](O)[C@@H]1O`, the MIC in data set [1] was found to be 16 µg/mL (≈ 17.5 µM); in data set [2], 16 µg/mL (≈ 17.5 µM); in data set [3], 32 µg/mL (≈ 35 µM); in data set [4], 16 µg/mL (≈ 17.5 µM); in data set [6] it was 8 µg/mL (≈ 8.75 µM). Besides, the share remaining at 0.5 h, 2 µM was determined as 81.1% in data set [7] and 89.5% in data set [8]. In data set [5], this molecule showed an IC50 of 1.6 nM.

With `CCCCCCCCCCCCCCCCNC(=O)[C@@H](NCCCNC(=O)[C@@H](N)CCCNC(=N)N)[C@H](O[C@@H]1O[C@H](CN)[C@@H](O)[C@H]1O)[C@H]1O[C@@H](n2ccc(=O)[nH]c2=O)[C@H](O)[C@@H]1O`, the MIC came out at 16 µg/mL (≈ 18.1 µM) in data set [1]; 32 µg/mL (≈ 36.2 µM) in [2]; 16 µg/mL (≈ 18.1 µM) in data set [3]; 16 µg/mL (≈ 18.1 µM) in data set [4]; 16 µg/mL (≈ 18.1 µM) in [6]. This molecule showed an IC50 in data set [5] of 12.2 nM.

Take `CCCCCCCCCCCCCCCCC(=O)N[C@@H](CCCNC(=N)N)C(=O)NCCCN[C@H](C(=O)NCCCCNC(=N)N)[C@H](O[C@@H]1O[C@H](CN)[C@@H](O)[C@H]1O)[C@H]1O[C@@H](n2ccc(=O)[nH]c2=O)[C@H](O)[C@@H]1O`: the MIC in data set [1] amounted to 8 µg/mL (≈ 7.8 µM); in data set [2], 4 µg/mL (≈ 3.9 µM); in data set [3], 8 µg/mL (≈ 7.8 µM); in data set [4], 8 µg/mL (≈ 7.8 µM); in data set [6] it was 4 µg/mL (≈ 3.9 µM). The fraction remaining at 0.5 h, 2 µM in data set [7] worked out at 69.8%; in data set [8] it was 86.9%. Besides, the IC50 in data set [9] was determined as 34 µg/mL (≈ 33.1 µM); in data set [5], 0.6 nM.

On to `CC(C)C[C@H](NC(=O)[C@@H](NC(=O)N[C@H](C(=O)O)C(C)C)[C@@H]1CCNC(=N)N1)C(=O)NCCCN[C@H](C(=O)O)[C@H](O[C@@H]1O[C@H](CN)[C@@H](O)[C@H]1O)[C@H]1O[C@@H](n2ccc(=O)[nH]c2=O)[C@H](O)[C@@H]1O` [MURAMYCIN D2], for which the MIC in data set [1] is 32 µg/mL (≈ 34.9 µM); in data set [2] it was greater than 64 µg/mL; in data set [3] it was greater than 64 µg/mL; in [4], 64 µg/mL (≈ 69.9 µM); in data set [6], 64 µg/mL (≈ 69.9 µM). This molecule displayed an IC50 in data set [5] of 2.8 nM.

The record behind these values is ChEMBL document CHEMBL3286247, “Expansion of Antibacterial Spectrum of Muraymycins toward Pseudomonas aeruginosa” (ACS Med Chem Lett, 2014).
